Reference: ChEMBL document CHEMBL3739318, “Orally Bioavailable Metal Chelators and Radical Scavengers: Multifunctional Antioxidants for the Coadjutant Treatment of Neurodegenerative Diseases” (J Med Chem, 2015)
Active and inactive are the calls of the source. The rule behind the calls is not given here.

Columns and labels:
[1] = Metal chelating activity assessed as stoichiometric ratio of compound to Cu2+ ion at 0.1 to 0.5 mM of compound and metal ion mixture after 45 mins by spectrophotometric analysis; assay type: physicochemical; details: 0.75 h, 500 µM
How it was run: (§1)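 Job continuous-variation method at 23 °C. Compound dissolved in acetonitrile, then diluted to 0.1 mM stock in 1 mM acetate pH 6.5. Compound + ion at constant total 0.1–0.5 mM with varied mole fraction. After 45 min equilibration, UV absorbance scanned 210–310 nm. Stoichiometry taken from the intersection of lines. Mean ± SD, n = 3.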

[2] = Metal chelating activity assessed as stoichiometric ratio of compound to Zn2+ ion at 0.1 to 0.5 mM of compound and metal ion mixture after 45 mins by spectrophotometric analysis; assay type: physicochemical; details: 0.75 h, 500 µM; how it was run: as §1
[3] = Metal chelating activity assessed as stoichiometric ratio of compound to Cu+ ion at 0.1 to 0.5 mM of compound and metal ion mixture after 45 mins by spectrophotometric analysis; assay type: physicochemical; details: 0.75 h, 500 µM; how it was run: as §1
SH-SY5Y [4] = experiment: Antioxidant activity in human SH-SY5Y cells assessed as reduction of xanthine oxidase-mediated superoxide generation preincubated for 1 hr followed by xanthine oxidase challenge for 1 hr by MitoSOX staining-based fluorescence analysis; assay type: functional, cell-based
How it was run: (§2)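 Cells washed with PBS, then preincubated 1 h at 37 °C in serum-free medium with 1, 10, 100 or 1000 μM compound, or SOD 25 μg/mL as reference. Xanthine oxidase added (25 mU/mL; ~100 μM superoxide) for 1 h more. After a PBS wash, cells stained with MitoSOX Red (5 μM) for 2 h. Fluorescence read at Ex/Em 510/580 nm.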

[5] = Metal chelating activity assessed as stoichiometric ratio of compound to Mg2+ ion at 0.1 to 0.5 mM of compound and metal ion mixture after 45 mins by spectrophotometric analysis; assay type: physicochemical; details: 0.75 h, 500 µM; how it was run: as §1
[6] = Cytotoxicity against human ARPE19 cells assessed as reduction in cell viability at 1 mM after 2 hrs by MTS assay; assay type: cell-based; details: arpe-19, 2 h, 1000 µM
How it was run: (§3)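 ARPE-19 grown in DMEM + 4% FBS and SH-SY5Y in EMEM/F12 + 10% FBS, at 37 °C, 5% CO2. Plated at 1 × 10^4 cells/well. Exposed 2 h to 1 mM compound (0.16% DMSO) without oxidant. Viability by MTS. Mean ± SEM, n = 4, ANOVA versus blank control.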

SH-SY5Y [7] = experiment: Neuroprotective activity against Fenton reagent-induced ROS generation-stimulated cytotoxicity in human SH-SY5Y cells assessed as cell viability at 1 mM after 2 hrs by MTS assay; assay type: functional, cell-based
How it was run: (§4)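 Cells in 96-well format exposed 2 h to Fenton reagent (1 mM H2O2 + 1 mM Fe2+) with or without 1 mM compound in 0.16% DMSO. Viability by MTS assay, normalized to untreated cells without Fenton reagent (100%). Mean ± SEM, n = 4. ANOVA.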

SH-SY5Y [8] = experiment: Neuroprotective activity against Fenton reagent-induced ROS generation in human SH-SY5Y cells assessed as increase in GSH level at 1 mM after 2 hrs by DTNB method; assay type: functional, cell-based
How it was run: (§5)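 Cells grown in 60 or 150 mm dishes and exposed 2 h to Fenton reagent (1 mM H2O2 + 1 mM Fe2+) with or without 1 mM compound in 0.16% DMSO. Intracellular glutathione then measured. Mean ± SEM, n = 6. ANOVA.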

[9] = Metal chelating activity assessed as stoichiometric ratio of compound to Fe2+ ion at 0.1 to 0.5 mM of compound and metal ion mixture after 45 mins by spectrophotometric analysis; assay type: physicochemical; details: 0.75 h, 500 µM; how it was run: as §1
[10] = Metal chelating activity assessed as stoichiometric ratio of compound to Mn2+ ion at 0.1 to 0.5 mM of compound and metal ion mixture after 45 mins by spectrophotometric analysis; assay type: physicochemical; details: 0.75 h, 500 µM; how it was run: as §1
SH-SY5Y [11] = experiment: Cytotoxicity against human SH-SY5Y cells assessed as reduction in cell viability at 1 mM after 2 hrs by MTS assay; assay type: cell-based; details: 1000 µM; how it was run: as §3
[12] = Metal chelating activity assessed as stoichiometric ratio of compound to Fe3+ ion at 0.1 to 0.5 mM of compound and metal ion mixture after 45 mins by spectrophotometric analysis; assay type: physicochemical; details: 0.75 h, 500 µM; how it was run: as §1
SH-SY5Y [13] = experiment: Neuroprotective activity against Fenton reagent-induced hydroxy radical-stimulated cytotoxicity in human SH-SY5Y cells assessed as cell survival at 1 to 1000 uM preincubated for 1 hr followed by Fenton reagent challenge for 2 hrs by fluorescence-based LIVE/DEAD viability/cytotoxicity assay; assay type: functional
How it was run: (§6)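 After a PBS wash, cells preincubated 1 h at 37 °C in serum-free medium with 1–1000 μM compound. Fenton reagent (Fe2+/H2O2, 100 μM final) then added for 2 h. Stained 15 min at 37 °C with calcein AM 8 μM and EthD-1 16 μM. Fluorescence read at 494/517 and 528/617 nm. % live cells calculated from blank-corrected single-dye controls; dead-cell control 70% ethanol. Mean ± SEM, n = 6.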

[14] = Drug uptake in neural retina of C57BL/6 mouse assessed per mg of protein at 80 mg/kg, po administered everyday for 14 days by HPLC-MS analysis; assay type: ADME, organism-based; details: in vivo, 336 h
How it was run: (§7)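 C57BL/6 mice fed chow containing 0.05% compound (~80 mg/kg/day average) for 14 days. Perfused with PBS; brain, lens and neural retina homogenized in ice-cold 10 mM acetate pH 4 with internal standard. Extracted with TCA precipitation and chloroform. Analyzed by reverse-phase C18 HPLC.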

[15] = Metal chelating activity assessed as stoichiometric ratio of compound to Ca2+ ion at 0.1 to 0.5 mM of compound and metal ion mixture after 45 mins by spectrophotometric analysis; assay type: physicochemical; details: 0.75 h, 500 µM; how it was run: as §1
ARPE-19 [16] = experiment: Neuroprotective activity against Fenton reagent-induced ROS generation in human ARPE19 cells assessed as increase in GSH level at 1 mM after 2 hrs by DTNB method; assay type: functional, cell-based; how it was run: as §5
ARPE-19 [17] = experiment: Antioxidant activity in human ARPE19 cells assessed as reduction of xanthine oxidase-mediated superoxide generation preincubated for 1 hr followed by xanthine oxidase challenge for 1 hr by MitoSOX staining-based fluorescence analysis; assay type: functional, cell-based; how it was run: as §2
ARPE-19 [18] = experiment: Neuroprotective activity against Fenton reagent-induced ROS generation-stimulated cytotoxicity in human ARPE19 cells assessed as cell viability at 1 mM after 2 hrs by MTS assay; assay type: functional, cell-based; how it was run: as §4
ARPE-19 [19] = experiment: Neuroprotective activity against Fenton reagent-induced hydroxy radical-stimulated cytotoxicity in human ARPE19 cells assessed as cell survival at 1 to 1000 uM preincubated for 1 hr followed by Fenton reagent challenge for 2 hrs by fluorescence-based LIVE/DEAD viability/cytotoxicity assay; assay type: functional; how it was run: as §6
[20] = Drug uptake in lens of C57BL/6 mouse assessed per mg of protein at 80 mg/kg, po administered everyday for 14 days by HPLC-MS analysis; assay type: ADME, organism-based, Lens of camera-type eye; details: in vivo, 336 h; how it was run: as §7
Brain = experiment: Drug uptake in brain of C57BL/6 mouse assessed per mg of protein at 80 mg/kg, po administered everyday for 14 days by HPLC-MS analysis; assay type: ADME, organism-based; details: in vivo, 336 h; how it was run: as §7

| SMILES | Ratio [1] | Ratio [2] | Ratio [3] | Activity (SH-SY5Y [4]) | Ratio [5] | Activity [6] | Activity (SH-SY5Y [7]) | Activity (SH-SY5Y [8]) | Ratio [9] | Ratio [10] | Activity (SH-SY5Y [11]) | Ratio [12] | Activity (SH-SY5Y [13]) | Drug uptake [14] | Ratio [15] | Activity (ARPE-19 [16]) | Activity (ARPE-19 [17]) | Activity (ARPE-19 [18]) | Activity (ARPE-19 [19]) | Drug uptake [20] | other results |
| --- | --- | --- | --- | --- | --- | --- | --- | --- | --- | --- | --- | --- | --- | --- | --- | --- | --- | --- | --- | --- | --- |
| COc1nc(N2C(=O)CCC2=O)nc(OC)c1O | 2.13 | 2.01 | 2.03 | Dose-dependent effect | 0 | Non-toxic | Active | Active | 2.03 | 2.22 | Non-toxic | 2.12 | Dose-dependent effect | Active | 0 | Active | Dose-dependent effect | Active | Dose-dependent effect | Active |  |
| CN(C)S(=O)(=O)N1CC(=O)N(c2ncc(O)cn2)C(=O)C1 |  |  |  | Dose-dependent effect |  |  | Active | Active |  |  |  |  | Dose-dependent effect | Active |  | Active | Dose-dependent effect | Active | Dose-dependent effect | Active | Drug uptake (Brain): 3 ng/mg |
| Cc1c(C)c2c(c(C)c1O)CCC(C)(C(=O)O)O2 (stereo unspecified) [TROLOX] |  |  |  | Dose-dependent effect |  | Non-toxic | Active | Active |  |  | Non-toxic |  | Dose-dependent effect |  |  | Active | Dose-dependent effect | Active | Dose-dependent effect |  |  |
| COc1nc(N2C(=O)CN(S(=O)(=O)N(C)C)CC2=O)nc(OC)c1O |  |  |  |  |  |  |  |  |  |  |  |  |  | Active |  |  |  |  |  | Active | Drug uptake (Brain): 4 ng/mg |
| COc1nc(N2C(=O)CCCC2=O)nc(OC)c1O | 1.86 | 2.09 | 1.97 |  | 0 | Non-toxic | Active | Active | 1.97 | 2.12 | Non-toxic | 1.82 |  | Active | 0 | Active |  | Active |  | Active |  |
| Oc1c(I)cc(Cl)c2cccnc12 [CLIOQUINOL] |  |  |  | Dose-dependent effect |  | 30% | Active | Active |  |  | 20% |  | Dose-dependent effect |  |  | Active | Dose-dependent effect | Active | Dose-dependent effect |  |  |
| O=C1CCCC(=O)N1c1ncc(O)cn1 | 1.75 | 1.99 | 1.86 |  | 0 | Non-toxic | Active | Active | 1.85 | 1.91 | Non-toxic | 1.92 |  | Active | 0 | Active |  | Active |  | Active |  |
| O=C1CCC(=O)N1c1ncc(O)cn1 | 2.28 | 1.87 | 2.01 | Dose-dependent effect | 0 | Non-toxic | Active | Active | 2.06 | 2.14 | Non-toxic | 2.01 | Dose-dependent effect | Active | 0 | Active | Dose-dependent effect | Active | Dose-dependent effect | Active |  |
